# According to article PMC11402776 (The Journal of Biological Chemistry, 2024):
# Read-outs that look alike come from different tables or passages of the source.
# Key:
# cell lysate PK (A549) = cell lysate PK (A549) (Homo sapiens, UniProt P14618); assay: PK activity assay, A549 cell lysate; format: biochemical
# cell lysate PK (HeLa) = cell lysate PK (HeLa) (Homo sapiens, UniProt P14618); assay: PK activity assay, HeLa cell lysate; format: biochemical
# cell lysate PK (MGC80-3) = cell lysate PK (MGC80-3) (Homo sapiens, UniProt P14618); assay: PK activity assay, MGC80-3 cell lysate; format: biochemical; conditions: MGC80-3 lysate; with AIM
# Sequence of cell lysate PK (MGC80-3) (P14618 2-531): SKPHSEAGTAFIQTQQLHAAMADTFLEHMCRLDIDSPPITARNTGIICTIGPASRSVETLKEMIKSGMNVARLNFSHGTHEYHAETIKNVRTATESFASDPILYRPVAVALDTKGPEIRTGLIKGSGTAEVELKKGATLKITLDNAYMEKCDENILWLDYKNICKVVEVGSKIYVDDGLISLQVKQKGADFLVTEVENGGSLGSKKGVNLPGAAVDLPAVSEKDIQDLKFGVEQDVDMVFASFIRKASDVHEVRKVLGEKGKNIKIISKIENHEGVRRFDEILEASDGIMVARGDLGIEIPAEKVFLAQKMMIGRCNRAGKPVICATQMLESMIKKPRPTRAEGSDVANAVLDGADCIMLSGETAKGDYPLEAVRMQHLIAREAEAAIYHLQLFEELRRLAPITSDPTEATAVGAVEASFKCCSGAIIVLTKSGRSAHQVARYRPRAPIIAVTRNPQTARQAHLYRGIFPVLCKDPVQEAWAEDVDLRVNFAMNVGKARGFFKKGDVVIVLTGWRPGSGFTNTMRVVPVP
# cell lysate PK (RKO) = cell lysate PK (RKO) (Homo sapiens, UniProt P14618); assay: PK activity assay, RKO cell lysate; format: biochemical
# Sequence of cell lysate PK (RKO) (P14618 2-531): as above
# [1] = biological target: cell lysate PK (SK-HEP-1) (Homo sapiens, UniProt P14618); assay: PK activity assay, SK-HEP-1 cell lysate; format: biochemical; conditions: read-out: AC50FBP; SK-HEP-1 lysate; Control (without AIM)
# Sequence of cell lysate PK (SK-HEP-1) (P14618 2-531): as above
# cell lysate PK = format: biochemical, Human; conditions: regulators at cellular concentrations; Fig. 5A
# In short: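 Lysates of control and PKM2 knockdown or knockout cells were assayed for PK by the coupled LDH/NADH method at 340 nm, 37 °C, pH 7.4. PEP was set at each line's measured cellular concentration, for example 0.07 mM for control HeLa and 0.21 mM for siPKM2 HeLa. FBP, the amino-acid mix, or both were added at cellular concentrations. Activity without regulators was set to 100%. Three independent experiments in triplicate.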
# PKM2 [2] = conditions: read-out: dissociation constant with PKM2; cited from earlier work
# [3] = test system: glycolytic pathway in HeLa cells; assay: Cellular glycolysis in treated HeLa cells; format: cell-based, Human
# In short: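 HeLa cells in RPMI-1640 (10% FBS, 37 °C, 5% CO2), with or without an added 5 mM serine for 5 h. In a second arm, cells were serine-deprived overnight and then given fresh medium with or without serine for 5 h. Read-outs: medium glucose and lactate, and HClO4-extracted intracellular glycolytic intermediates, from which Qs and ΔGs were calculated. A cell-free HeLa-lysate glycolysis system was also run with or without 5 mM serine.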
# [4] = test system: glycolytic pathway (HeLa cell lysate); assay: Cell-free glycolysis assay using HeLa cell lysate; format: biochemical, Human
# PKM2 [5] = conditions: activator of PKM2; cited from earlier work
# Sequence of cell lysate PK (HeLa) (P14618 2-531): as above
# Sequence of cell lysate PK (A549) (P14618 2-531): as above
compound,measurement,setting,value
O=C(COP(=O)(O)O)[C@@H](O)[C@H](O)[C@H](O)COP(=O)(O)O [FBP],ACMaxFBP (minimum concentration for maximal activation),cell lysate PK (A549); Control (without AIM),279.0 ± 143.1 nM
same,EC50,"cell lysate PK (A549); read-out: AC50FBP, with AIM",0.682 ± 0.126 µM
same,ACMaxFBP (minimum concentration for maximal activation),cell lysate PK (A549); with AIM,1258.9 ± 245.4 nM
same,ACMaxFBP (minimum concentration for maximal activation),cell lysate PK (HeLa); Control (without AIM),216.4 ± 52.8 nM
same,AC0: concentration of FBP that completely reverses the inhibition of PK by AIM,cell lysate PK (HeLa); with AIM,585.2 ± 99.0 nM
same,ACMaxFBP (minimum concentration for maximal activation),cell lysate PK (HeLa); with AIM,2293.7 ± 503.7 nM
same,AC0: concentration of FBP that completely reverses the inhibition of PK by AIM,cell lysate PK (MGC80-3),349.6 ± 31.2 nM
same,EC50,"cell lysate PK (RKO); read-out: AC50FBP, Control (without AIM)",0.0672 ± 0.0324 µM
same,EC50,"cell lysate PK (RKO); read-out: AC50FBP, with AIM",1.07 ± 0.394 µM
same,EC50,[1],0.0289 ± 0.021 µM
same,reversal of the inhibition of PK by AIM,cell lysate PK,completely reversed the inhibition
same,Kd,PKM2 [2],0.174 µM
"N[C@@H](Cc1ccccc1)C(=O)O [Phenylalanine, phenylalanine]",Kd,PKM2 [2],507 µM
"N[C@@H](CO)C(=O)O [Serine, serine]",glucose consumption and lactate generation with or without serine treatment,[3]; 5 mM serine 5 h,comparable
same,"effect on glycolysis (rate, intermediate concentrations, ΔGs)",[4]; 5 mM serine,did not observe serine exert any significant effect on glycolysis
same,reversal of the inhibition of PK by AIM,cell lysate PK,did not significantly reverse the inhibition
same,Kd,PKM2 [2],191 µM
Cn1c2cc([S+](C)[O-])sc2c2cnn(Cc3cccc(N)c3)c(=O)c21 (stereo not drawn) [TEPP-46],effect on glycolytic rate,[3]; 1 μM TEPP-46,no significant effect
"CC(C)[C@H](N)C(=O)O [Valine, valine]",Kd,PKM2 [2],757 ± 120 µM
NC(=O)C[C@H](N)C(=O)O [asparagine],Kd,PKM2 [2],11 ± 2 µM
N[C@@H](CC(=O)O)C(=O)O [aspartate],Kd,PKM2 [2],35 ± 7 µM
N[C@@H](CS)C(=O)O [cysteine],Kd,PKM2 [2],5.5 µM
